Bioassay records deposited in PubChem BioAssay by several laboratories.
PMI activator = increases human mannose-6-phosphate isomerase activity; P34949; purified human PMI, coupled resazurin fluorescence, 20 min; active compounds read high; 1 = vehicle control, 0 substrate-free wells; activation factor at 20 µM; 190,000 tested, 0.005% active; AID 1214;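 active = activation factor of 2 or more at 20 µM, relative to plate controls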
Target sequence (P34949 whole entry, looked up): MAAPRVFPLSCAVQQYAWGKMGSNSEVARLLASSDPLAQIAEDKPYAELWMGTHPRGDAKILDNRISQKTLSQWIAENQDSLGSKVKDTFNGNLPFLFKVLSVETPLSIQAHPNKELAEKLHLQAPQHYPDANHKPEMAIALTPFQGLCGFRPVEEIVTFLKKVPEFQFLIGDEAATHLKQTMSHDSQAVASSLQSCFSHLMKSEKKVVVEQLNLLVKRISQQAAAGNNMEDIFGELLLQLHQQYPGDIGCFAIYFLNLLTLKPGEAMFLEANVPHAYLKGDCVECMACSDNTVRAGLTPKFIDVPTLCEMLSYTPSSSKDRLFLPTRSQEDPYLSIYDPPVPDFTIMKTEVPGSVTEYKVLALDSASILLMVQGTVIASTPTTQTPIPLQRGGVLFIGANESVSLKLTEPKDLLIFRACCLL
Diaphorase act = counter-screen for diaphorase-based assays: diaphorase activators and chemical reducers; Diaphorase/resazurin coupled assay, resorufin fluorescence, 16 min; active compounds read high; 1 = vehicle wells, 0 = NADH-free wells; activation factor at 20 µM; 190,000 tested, 0.005% active; AID 1229;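 active = diaphorase activity raised at least twofold by the compound at 20 µM; inactive = activation factor below 2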
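Measured by – red resorufin fluorescence at 544/590 nm excitation/emission · Test system – Clostridium kluyveri diaphorase, purified enzyme · Incubation – reaction time 16 min, room temperature · Buffer or medium – 50 mM HEPES pH 7.4 with 4.542 mM MgCl2, 0.005% Tween 20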
PMI act hi M6P = activators of human phosphomannose isomerase at near-saturating mannose 6-phosphate; AID 1216; coupled PMI enzyme assay, resazurin fluorescence, 20 min; active compounds read high; 1 = untreated enzyme, 0 = substrate-free blank; P34949; activation factor at 20 µM; 190,000 tested, 0.34% active;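 active = activation factor of 2 or more at 20 µM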
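Test system: human phosphomannose isomerase with PGI, G6PDH, diaphorase coupling enzymes; amount: 15 ng/mL PMI; incubation: enzyme reaction with compound 20 min at room temperature; technique: resorufin fluorescence (Ex 544/Em 590 nm) from resazurin via diaphorase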
Redox H2O2 prof = compounds producing H2O2 with reducing agent – biochemical, NIH compound library profiling, artefact control for MLSCN library redox annotation, primary screen; DTT-dependent redox cycling H2O2, phenol red/HRP absorbance; 100% = 100 µM peroxide control, 0% = buffer; activation, % at 10 µM; 200,000 tested, 0.03% active; AID 878;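 active = activation of at least 50% relative to the plate's high and low controls in the primary single-dose screen; inactive = activation below 50%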;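 note: compound incubated with DTT at 0.8 mM final as the reducing agent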
Diaph inh CS = diaphorase inhibition or chemical oxidation counter-screen. AID 1217. inhibition, % at 20 µM. 190,000 tested, 0.69% active. diaphorase resazurin-to-resorufin fluorescence, NADH, 16 min; bacterial (C. kluyveri) enzyme, not human;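 active = primary screen inhibition at 20 µM above a set limit, cut at about 50% in these data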;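 note: plate controls were DMSO with full reaction for no effect and wells lacking NADH for full effect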
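Benchmarks: positive control wells lacking NADH, neutral wells with DMSO only. System: bacterial diaphorase enzyme (C. kluyveri). Input: 0.14 U/mL diaphorase, enzyme working solution. Detection: resorufin fluorescence, excitation 544 nm, emission 590 nm. Times: 16-min room-temperature incubation before reading.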
G6PDH CS = inhibits Leuconostoc G6PDH, flagging false hits in G6PDH-based assays; 200,000 tested, 0.12% active; Purified L. mesenteroides G6PDH, diaphorase/resazurin coupled fluorescence, 45 min; inhibition, % at 5 µM; in the data active = inhibition above about 50%
* hit, by the source's call. This is a sample that favours compounds with a hit; in the whole collection about 1.1% have one here.

How did COC(=O)CC1c2cc(OC)c(OC)cc2CC(=O)c2cc(OC)c(OC)cc21 (stereo unspecified) do in these assays?
PMI activator: 1.5; Diaphorase act: 0.8; PMI act hi M6P: 2*; Redox H2O2 prof: 0; Diaph inh CS: 15; G6PDH CS: 19

What do the screens show for `Oc1c(CN2CCCCC2)cc(Br)c2cccnc12`?
PMI activator: 0.5; Diaphorase act: 0.4; PMI act hi M6P: 0.4; Redox H2O2 prof: 1; Diaph inh CS: 57*; G6PDH CS: 36

Results for COc1cc2c(cc1OC)-c1cc3ccc4c(c3c[n+]1CC2)OCO4 ?
PMI activator: 0.8; Diaphorase act: 0.9; PMI act hi M6P: 0.5; Redox H2O2 prof: 0; Diaph inh CS: 8; G6PDH CS: 52*

How did O=C(CSc1nc(-c2ccc(F)cc2)nc2c1Cc1ccccc1O2)Nc1ccc(C(=O)O)cc1 do in these assays?
PMI activator: 0.9; Diaphorase act: 0.4; PMI act hi M6P: 1; Redox H2O2 prof: -3; Diaph inh CS: 60*; G6PDH CS: -3

Results for O=c1oc2c(O)c(O)cc3c(=O)oc4c(O)c(O)cc1c4c23 ?
PMI activator: 0.3; Diaphorase act: 0.1; PMI act hi M6P: 0.4; Redox H2O2 prof: 0; Diaph inh CS: 86*; G6PDH CS: 28

How did COc1ccc(CNC(=O)C/C(C)=N/NC(=O)c2cnccn2)cc1 do in these assays?
PMI activator: 1; Diaphorase act: 1; PMI act hi M6P: 1; Redox H2O2 prof: 0; Diaph inh CS: 0; G6PDH CS: 8

How did N#Cc1ccccc1NC(=O)CSc1ccc([N+](=O)[O-])cn1 do in these assays?
PMI activator: 1.8; Diaphorase act: 0.9; PMI act hi M6P: 2.6*; Redox H2O2 prof: 0; Diaph inh CS: 7; G6PDH CS: 1

How did COc1ccc(NC(=O)Cc2coc3ccc4ccccc4c23)cc1S(=O)(=O)N1CCOCC1 do in these assays?
PMI activator: 0.8; Diaphorase act: 0.8; PMI act hi M6P: 0.9; Redox H2O2 prof: 1; Diaph inh CS: 19; G6PDH CS: 9

Results for COc1cccc(CNc2ccc(N3CCCCC3)cc2)c1OC ?
PMI activator: 0.3; Diaphorase act: 0.4; PMI act hi M6P: 0.4; Redox H2O2 prof: 0; Diaph inh CS: 60*; G6PDH CS: 13

What do the screens show for `COc1ccc(S(=O)(=O)Nc2cc(Sc3ncn[nH]3)c(O)c3ccccc23)cc1`?
PMI activator: 0; Diaphorase act: 0.8; PMI act hi M6P: 0.3; Redox H2O2 prof: 1; Diaph inh CS: 20; G6PDH CS: 54*

Results for O=[N+]([O-])c1cc(Cl)c2cccnc2c1O ?
PMI activator: 0.9; Diaphorase act: 0.6; PMI act hi M6P: 0.5; Redox H2O2 prof: 1; Diaph inh CS: 40; G6PDH CS: 46

How did CCOC(=O)N1CCC(=NNc2ccnc3cc(Cl)ccc23)CC1 do in these assays?
PMI activator: 1.6; Diaphorase act: 1; PMI act hi M6P: 1.5; Redox H2O2 prof: 0; Diaph inh CS: 0; G6PDH CS: 2

How did Oc1ccc(CNc2ccccc2)c2cccnc12 do in these assays?
PMI activator: 0.5; Diaphorase act: 0.1; PMI act hi M6P: 0.3; Redox H2O2 prof: -1; Diaph inh CS: 86*; G6PDH CS: 25

What do the screens show for `O=[N+]([O-])c1ccc(N/N=C/c2cccc(O)c2O)c(S(=O)(=O)N2CCOCC2)c1`?
PMI activator: 0.8; Diaphorase act: 0.6; PMI act hi M6P: 0.6; Redox H2O2 prof: 1; Diaph inh CS: 36; G6PDH CS: 31

What do the screens show for `O=C(O)c1cc(N/N=C/c2ccc(OCc3ccccc3)cc2)ccc1Cl`?
PMI activator: 1.7; Diaphorase act: 0.9; PMI act hi M6P: 2.5*; Redox H2O2 prof: -1; Diaph inh CS: 9; G6PDH CS: 12

Results for Cc1ccc(NC(=O)CCCCCCCCCCC2COCCO2)c(C)c1 (stereo unspecified) ?
PMI activator: 0.9; Diaphorase act: 1; PMI act hi M6P: 1.1; Redox H2O2 prof: 0; Diaph inh CS: 0; G6PDH CS: -4

How did COc1cc(/C=N/NC(N)=O)ccc1OC(=O)c1cccs1 do in these assays?
PMI activator: 1.1; Diaphorase act: 1; PMI act hi M6P: 1.1; Redox H2O2 prof: 0; Diaph inh CS: 0; G6PDH CS: 3

Results for CC(C)(C)C1CCC2(CC1)NC(=S)N(c1ccccc1)N2 (stereo unspecified) ?
PMI activator: 1.7; Diaphorase act: 0.9; PMI act hi M6P: 2.8*; Redox H2O2 prof: 1; Diaph inh CS: 7; G6PDH CS: 1

Results for N=c1c(C(=O)NCc2ccccc2)cc2c(=O)n3ccccc3nc2n1Cc1ccco1 ?
PMI activator: 1; Diaphorase act: 0.3; PMI act hi M6P: 1; Redox H2O2 prof: 1; Diaph inh CS: 68*; G6PDH CS: -1

What do the screens show for `O=C(CN1C(=O)c2ccccc2C1=O)c1ccccc1`?
PMI activator: 0.9; Diaphorase act: 0.9; PMI act hi M6P: 0.9; Redox H2O2 prof: -1; Diaph inh CS: 13; G6PDH CS: 1

Results for COc1ccc(Nc2ccc3c(c2)=NC2(CCCCC2)[N+]=3[O-])cc1 ?
PMI activator: 0.2; Diaphorase act: 0.3; PMI act hi M6P: 0.3; Redox H2O2 prof: 4; Diaph inh CS: 73*; G6PDH CS: 56*

How did O=C(Cc1ccccc1)Nc1cccc(N2C(=O)C=CC2=O)c1 do in these assays?
PMI activator: 1.5; Diaphorase act: 0.8; PMI act hi M6P: 2.1*; Redox H2O2 prof: 0; Diaph inh CS: 20; G6PDH CS: 5

How did COc1ccc(-n2nc3c(N)n[nH]c3cc2=O)cc1 do in these assays?
PMI activator: 1.6; Diaphorase act: 0.7; PMI act hi M6P: 2*; Redox H2O2 prof: 0; Diaph inh CS: 30; G6PDH CS: 7

How did COc1ccc(NC(=S)Nc2ccc3nsnc3c2)cc1 do in these assays?
PMI activator: 0.4; Diaphorase act: 0.4; PMI act hi M6P: 0.5; Redox H2O2 prof: 1; Diaph inh CS: 59*; G6PDH CS: 57*

What do the screens show for `COc1ccc(CNC[C@@H](CCCCN(C)Cc2ccc(OC)cc2)N2C[C@H](c3ccccc3)N(CCc3ccc(Cl)c(Cl)c3)C(=O)C2=O)cc1`?
PMI activator: 1.1; Diaphorase act: 2.2*; PMI act hi M6P: 1; Redox H2O2 prof: 0; Diaph inh CS: -123; G6PDH CS: 6

What do the screens show for `O=C(O)c1ccccc1C(=O)NNc1ccc(Cl)cc1Cl`?
PMI activator: 1.7; Diaphorase act: 1; PMI act hi M6P: 2.7*; Redox H2O2 prof: 0; Diaph inh CS: 4; G6PDH CS: 5
